# Measurements published in ChEMBL document CHEMBL1932985, “Identification of biaryl sulfone derivatives as antagonists of the histamine H₃ receptor: discovery of (R)-1-(2-(4'-(3-methoxypropylsulfonyl)biphenyl-4-yl)ethyl)-2-methylpyrrolidine (APD916)” (Bioorg Med Chem Lett, 2012).
# Assays:
# Histamine H3 receptor [1] = target: Histamine H3 receptor (Rattus norvegicus, UniProt Q9QYN8); test: Displacement of N-[3H]-methylhistamine from histamine H3 receptor in rat cortex membranes; type: cell membranes, Membrane
# hERG (KCNH2) = hERG (KCNH2) (Homo sapiens, UniProt Q12809); test: Inhibition of human ERG at 3 uM by patch-clamp assay
# [2] = target: Voltage-gated inwardly rectifying potassium channel KCNH2 (Homo sapiens, UniProt Q12809); test: Inhibition of human ERG by patch-clamp assay
# Rattus norvegicus [3] = test: Inhibition of RAMH-induced dipsogenia in po dosed Sprague-Dawley rat administered 30 mins prior to RAMH challenge measured up to 20 mins; type: functional; settings: read-out: MED
# How it was run: (§1)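 Rats given compound orally 0.5 h (or, for duration of action, at selected times up to 6 h) before RAMH 10 mg/kg SC; water consumed over 20 min measured. Screening doses 1 or 0.3 mg/kg PO, also 0.1 mg/kg; duration study at 0.6 mg/kg PO. MED = minimum dose fully inhibiting drinking; means ± SEM.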
# [4] = Tmax in Sprague-Dawley rat at 3 mg/kg, po and iv by LC-MS/MS analysis; type: ADME, organism-based; parameters: dose 3 mg/kg, route oral; settings: in vivo
# How it was run: (§2)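 Rats were given the compound both IV and PO in a routine PK study. Tmax came from the PO arm and Vss from the IV arm.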
# [5] = Cmax in Sprague-Dawley rat plasma at 3 mg/kg, po and iv by LC-MS/MS analysis; type: ADME, organism-based; parameters: dose 3 mg/kg, route oral
# How it was run: (§3)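 Rat PK after IV and PO dosing; plasma Cmax, Tmax, IV half-life and Vss determined; oral bioavailability from AUCpo/AUCiv. Metabolite exposure determined after a 3 mg/kg PO parent dose.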
# [6] = Half life in Sprague-Dawley rat at 3 mg/kg, iv by LC-MS/MS analysis; type: ADME, organism-based; parameters: dose 3 mg/kg, route intravenous; settings: in vivo; how it was run: as §3
# Rattus norvegicus [7] = test: Volume of distribution at steady state in Sprague-Dawley rat at 3 mg/kg, po and iv by LC-MS/MS analysis; type: ADME, organism-based; parameters: dose 3 mg/kg, route oral; settings: in vivo; how it was run: as §2
# [8] = Oral bioavailability in Sprague-Dawley rat at 3 mg/kg by LC-MS/MS analysis; type: ADME, organism-based; settings: in vivo; how it was run: as §3
# [9] = Ratio of drug level in brain to plasma in Sprague-Dawley rat at 3 mg/kg, po and iv after 0.75 to 3 hrs by LC-MS/MS analysis; type: ADME, organism-based; parameters: dose 3 mg/kg, route oral; settings: read-out: BPR
# How it was run: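 Brain (µg/mg) and plasma (µg/mL) levels were measured after oral dosing, with three rats per time point. The b/p ratio was the mean of the nine individual ratios.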
# [10] = Plasma protein binding in rat; type: ADME, cell-free; settings: read-out: PPB (converted)
# [11] = Plasma protein binding in human; type: ADME, cell-free; settings: read-out: PPB (converted)
# [12] = Drug uptake in Sprague-Dawley rat brain at 0.3 mg/kg, po after 1 hr; type: ADME, organism-based; parameters: dose 0.3 mg/kg, route oral
# How it was run: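 Whole-brain concentration measured 1 h after a 0.3 mg/kg oral dose in rat, the time coinciding with the drinking measurement; expressed […].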
# Rattus norvegicus [13] = test: Inhibition of RAMH-induced dipsogenia in Sprague-Dawley rat at 0.6 mg/kg, po administered 6 hrs prior to RAMH challenge measured up to 20 mins; type: functional; how it was run: as §1
# [14] = Tmax in mouse at 3 mg/kg, po by LC-MS/MS analysis; type: ADME, organism-based; parameters: dose 3 mg/kg, route oral; settings: in vivo
# [15] = Tmax in monkey at 3 mg/kg, po by LC-MS/MS analysis; type: ADME, organism-based, Macaca mulatta; parameters: dose 3 mg/kg, route oral; settings: rhesus monkey, in vivo
# [16] = Tmax in dog at 3 mg/kg, po by LC-MS/MS analysis; type: ADME, organism-based, Canis lupus familiaris; parameters: dose 3 mg/kg, route oral; settings: in vivo
# [17] = Cmax in mouse at 3 mg/kg, po by LC-MS/MS analysis; type: ADME, organism-based; parameters: dose 3 mg/kg, route oral; settings: in vivo
# [18] = Cmax in monkey at 3 mg/kg, po by LC-MS/MS analysis; type: ADME, organism-based, Macaca mulatta; parameters: dose 3 mg/kg, route oral; settings: rhesus monkey, in vivo
# [19] = Cmax in dog at 3 mg/kg, po by LC-MS/MS analysis; type: ADME, organism-based, Canis lupus familiaris; parameters: dose 3 mg/kg, route oral; settings: in vivo
# [20] = Half life in mouse at 3 mg/kg, po by LC-MS/MS analysis; type: ADME, organism-based; parameters: dose 3 mg/kg, route oral; settings: in vivo
# [21] = Half life in Sprague-Dawley rat at 3 mg/kg, po by LC-MS/MS analysis; type: ADME, organism-based; parameters: dose 3 mg/kg, route oral; settings: in vivo
# [22] = Half life in monkey at 3 mg/kg, po by LC-MS/MS analysis; type: ADME, organism-based, Macaca mulatta; parameters: dose 3 mg/kg, route oral; settings: rhesus monkey, in vivo
# [23] = Half life in dog at 3 mg/kg, po by LC-MS/MS analysis; type: ADME, organism-based, Canis lupus familiaris; parameters: dose 3 mg/kg, route oral; settings: in vivo
# [24] = Oral bioavailability in monkey at 3 mg/kg by LC-MS/MS analysis; type: ADME, organism-based, Macaca mulatta; settings: rhesus monkey, in vivo
# [25] = Oral bioavailability in dog at 3 mg/kg by LC-MS/MS analysis; type: ADME, organism-based, Canis lupus familiaris; settings: in vivo
# [26] = Clearance in mouse at 3 mg/kg, po by LC-MS/MS analysis; type: ADME, organism-based; parameters: dose 3 mg/kg, route oral; settings: in vivo
# [27] = Clearance in Sprague-Dawley rat at 3 mg/kg, po by LC-MS/MS analysis; type: ADME, organism-based; parameters: dose 3 mg/kg, route oral; settings: in vivo
# [28] = Clearance in monkey at 3 mg/kg, po by LC-MS/MS analysis; type: ADME, organism-based, Macaca mulatta; parameters: dose 3 mg/kg, route oral; settings: rhesus monkey, in vivo
# [29] = Clearance in dog at 3 mg/kg, po by LC-MS/MS analysis; type: ADME, organism-based, Canis lupus familiaris; parameters: dose 3 mg/kg, route oral; settings: in vivo
# Mus musculus [30] = test: Hepatic blood flow in mouse at 3 mg/kg, po by LC-MS/MS analysis; type: ADME, organism-based, Liver; parameters: dose 3 mg/kg, route oral; settings: in vivo
# Rattus norvegicus [31] = test: Hepatic blood flow in Sprague-Dawley rat at 3 mg/kg, po by LC-MS/MS analysis; type: ADME, organism-based, Liver; parameters: dose 3 mg/kg, route oral; settings: in vivo
# Rhesus monkey [32] = test: Hepatic blood flow in monkey at 3 mg/kg, po by LC-MS/MS analysis; type: ADME, organism-based, Macaca mulatta, Liver; parameters: dose 3 mg/kg, route oral; settings: in vivo
# Canis familiaris [33] = test: Hepatic blood flow in dog at 3 mg/kg, po by LC-MS/MS analysis; type: ADME, organism-based, Canis lupus familiaris, Liver; parameters: dose 3 mg/kg, route oral; settings: in vivo
# Mus musculus [34] = test: Volume of distribution at steady state in mouse at 3 mg/kg, po by LC-MS/MS analysis; type: ADME, organism-based; parameters: dose 3 mg/kg, route oral; settings: in vivo
# Rattus norvegicus [35] = test: Volume of distribution at steady state in Sprague-Dawley rat at 3 mg/kg, po by LC-MS/MS analysis; type: ADME, organism-based; parameters: dose 3 mg/kg, route oral; settings: in vivo
# Rhesus monkey [36] = test: Volume of distribution at steady state in monkey at 3 mg/kg, po by LC-MS/MS analysis; type: ADME, organism-based, Macaca mulatta; parameters: dose 3 mg/kg, route oral; settings: in vivo
# Canis familiaris [37] = test: Volume of distribution at steady state in dog at 3 mg/kg, po by LC-MS/MS analysis; type: ADME, organism-based, Canis lupus familiaris; parameters: dose 3 mg/kg, route oral; settings: in vivo
# Histamine H3 receptor [38] = target: T1, Histamine H3 receptor (Homo sapiens, UniProt Q9Y5N1); test: Binding affinity to human cloned histamine H3 receptor
# Histamine H3 receptor [39] = target: T1, Histamine H3 receptor; test: Inverse agonist activity at human cloned histamine H3 receptor by [35S]GTPgammaS binding assay; type: functional
# Cytochrome P450 3A4 = Cytochrome P450 3A4 (Homo sapiens, UniProt P08684); test: Inhibition of CYP3A4; type: ADME
# How it was run: (§4)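 Inhibition tested against five major CYP isoforms; IC50 determined.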
# Cytochrome P450 1A2 = target: T2, Cytochrome P450 1A2 (Homo sapiens, UniProt P05177); test: Inhibition of CYP1A2; type: ADME; how it was run: as §4
# T2 sequence (P05177 whole entry): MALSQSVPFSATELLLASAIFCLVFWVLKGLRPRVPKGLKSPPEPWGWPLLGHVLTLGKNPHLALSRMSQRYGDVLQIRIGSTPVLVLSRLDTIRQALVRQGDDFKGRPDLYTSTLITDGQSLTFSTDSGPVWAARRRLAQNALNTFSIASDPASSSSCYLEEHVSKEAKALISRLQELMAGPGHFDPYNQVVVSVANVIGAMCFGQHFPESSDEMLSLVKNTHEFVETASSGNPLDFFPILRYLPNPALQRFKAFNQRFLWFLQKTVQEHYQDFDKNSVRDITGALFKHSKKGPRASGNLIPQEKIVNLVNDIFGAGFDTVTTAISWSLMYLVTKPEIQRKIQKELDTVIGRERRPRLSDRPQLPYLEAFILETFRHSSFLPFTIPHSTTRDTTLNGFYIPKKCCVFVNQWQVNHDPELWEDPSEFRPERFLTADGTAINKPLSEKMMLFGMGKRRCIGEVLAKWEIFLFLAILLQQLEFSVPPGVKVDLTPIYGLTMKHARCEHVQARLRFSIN
# Cytochrome P450 2C9 = Cytochrome P450 2C9 (Homo sapiens, UniProt P11712); test: Inhibition of CYP2C9; type: ADME; how it was run: as §4
# Cytochrome P450 2C19 = Cytochrome P450 2C19 (Homo sapiens, UniProt P33261); test: Inhibition of CYP2C19; type: ADME; how it was run: as §4
# Cytochrome P450 2D6 = Cytochrome P450 2D6 (Homo sapiens, UniProt P10635); test: Inhibition of CYP2D6; type: ADME; how it was run: as §4
# Salmonella typhimurium = test: Mutagenic activity in Salmonella Typhimurium by micro-Ames assay; type: toxicity, organism-based; settings: salmonella enterica subsp. enterica serovar typhimurium
# [40] = Cmax in Sprague-Dawley rat at 3 mg/kg, po by LC-MS/MS analysis; type: ADME, organism-based; parameters: dose 3 mg/kg, route oral; settings: in vivo; how it was run: as §3
# [41] = Oral bioavailability in mouse at 3 mg/kg by LC-MS/MS analysis; type: ADME, organism-based; settings: in vivo
# Canis lupus familiaris [42] = test: Cardiotoxicity in dog assessed as increase in mean arterial blood pressure at 10 to 30 mg/kg, po; settings: in vivo
# Canis lupus familiaris [43] = test: Cardiotoxicity in dog assessed as increase in mean arterial blood pressure at 10 to 30 mg/kg, po after 60 mins; settings: in vivo, 1 h
# T1 sequence (Q9Y5N1 whole entry): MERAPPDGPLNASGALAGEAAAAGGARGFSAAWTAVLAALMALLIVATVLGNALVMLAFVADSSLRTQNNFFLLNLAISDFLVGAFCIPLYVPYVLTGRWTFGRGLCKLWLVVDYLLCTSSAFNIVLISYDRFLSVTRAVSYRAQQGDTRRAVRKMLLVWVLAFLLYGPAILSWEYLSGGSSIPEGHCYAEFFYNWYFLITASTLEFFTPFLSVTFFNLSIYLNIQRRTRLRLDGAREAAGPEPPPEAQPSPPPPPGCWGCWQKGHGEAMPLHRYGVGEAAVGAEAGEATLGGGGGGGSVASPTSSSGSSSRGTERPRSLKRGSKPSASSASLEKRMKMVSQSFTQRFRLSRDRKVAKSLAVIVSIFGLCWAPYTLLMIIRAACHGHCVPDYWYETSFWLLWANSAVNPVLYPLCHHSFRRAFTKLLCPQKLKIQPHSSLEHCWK
# Sequence of Cytochrome P450 2D6 (P10635 whole entry): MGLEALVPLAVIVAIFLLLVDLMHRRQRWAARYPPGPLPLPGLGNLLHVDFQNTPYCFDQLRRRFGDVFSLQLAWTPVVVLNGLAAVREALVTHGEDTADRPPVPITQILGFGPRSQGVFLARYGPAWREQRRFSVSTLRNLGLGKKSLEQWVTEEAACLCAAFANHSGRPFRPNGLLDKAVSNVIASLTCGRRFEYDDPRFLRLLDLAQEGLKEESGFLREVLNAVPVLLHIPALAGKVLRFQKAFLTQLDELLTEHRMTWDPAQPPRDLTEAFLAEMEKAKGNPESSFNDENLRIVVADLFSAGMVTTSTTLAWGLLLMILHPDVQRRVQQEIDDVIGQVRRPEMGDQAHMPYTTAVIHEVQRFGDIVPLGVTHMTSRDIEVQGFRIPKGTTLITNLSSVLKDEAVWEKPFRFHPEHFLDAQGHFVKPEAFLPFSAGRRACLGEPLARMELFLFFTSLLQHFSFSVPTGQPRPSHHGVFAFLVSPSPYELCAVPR
# Sequence of Voltage-gated inwardly rectifying potassium channel KCNH2 (Q12809 whole entry): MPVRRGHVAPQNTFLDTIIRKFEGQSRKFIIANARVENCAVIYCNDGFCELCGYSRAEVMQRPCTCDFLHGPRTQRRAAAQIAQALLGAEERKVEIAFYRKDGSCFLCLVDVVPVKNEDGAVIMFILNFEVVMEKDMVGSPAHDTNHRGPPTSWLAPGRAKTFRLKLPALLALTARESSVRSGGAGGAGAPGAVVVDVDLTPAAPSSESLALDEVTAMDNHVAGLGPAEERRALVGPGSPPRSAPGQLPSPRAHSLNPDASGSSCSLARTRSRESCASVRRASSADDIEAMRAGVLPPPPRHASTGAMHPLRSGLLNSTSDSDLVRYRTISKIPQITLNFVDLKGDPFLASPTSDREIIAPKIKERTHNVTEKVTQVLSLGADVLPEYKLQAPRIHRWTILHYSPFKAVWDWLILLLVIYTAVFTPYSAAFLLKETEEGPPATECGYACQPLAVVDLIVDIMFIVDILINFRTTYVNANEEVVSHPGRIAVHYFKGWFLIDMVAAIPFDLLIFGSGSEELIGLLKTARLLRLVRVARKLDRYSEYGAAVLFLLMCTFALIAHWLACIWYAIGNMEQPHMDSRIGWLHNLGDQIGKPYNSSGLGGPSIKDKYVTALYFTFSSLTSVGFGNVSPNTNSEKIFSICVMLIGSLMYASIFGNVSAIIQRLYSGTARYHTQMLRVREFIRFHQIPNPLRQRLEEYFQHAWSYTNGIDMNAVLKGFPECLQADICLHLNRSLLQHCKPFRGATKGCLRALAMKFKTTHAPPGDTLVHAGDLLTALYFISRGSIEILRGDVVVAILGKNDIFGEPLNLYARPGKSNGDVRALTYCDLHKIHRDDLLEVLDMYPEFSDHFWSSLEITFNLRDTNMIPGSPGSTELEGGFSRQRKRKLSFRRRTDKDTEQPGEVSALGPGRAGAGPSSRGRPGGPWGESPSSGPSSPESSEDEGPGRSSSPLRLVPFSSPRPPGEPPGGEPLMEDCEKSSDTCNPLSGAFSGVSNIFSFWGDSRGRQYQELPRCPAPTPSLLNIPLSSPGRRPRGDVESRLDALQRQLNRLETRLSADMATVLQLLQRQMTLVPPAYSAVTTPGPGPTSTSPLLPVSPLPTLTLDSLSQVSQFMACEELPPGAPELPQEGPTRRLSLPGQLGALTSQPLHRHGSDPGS
# Sequence of hERG (KCNH2) (Q12809 whole entry): as above
# Sequence of Histamine H3 receptor (Rattus norvegicus, UniProt Q9QYN8) (Q9QYN8 whole entry): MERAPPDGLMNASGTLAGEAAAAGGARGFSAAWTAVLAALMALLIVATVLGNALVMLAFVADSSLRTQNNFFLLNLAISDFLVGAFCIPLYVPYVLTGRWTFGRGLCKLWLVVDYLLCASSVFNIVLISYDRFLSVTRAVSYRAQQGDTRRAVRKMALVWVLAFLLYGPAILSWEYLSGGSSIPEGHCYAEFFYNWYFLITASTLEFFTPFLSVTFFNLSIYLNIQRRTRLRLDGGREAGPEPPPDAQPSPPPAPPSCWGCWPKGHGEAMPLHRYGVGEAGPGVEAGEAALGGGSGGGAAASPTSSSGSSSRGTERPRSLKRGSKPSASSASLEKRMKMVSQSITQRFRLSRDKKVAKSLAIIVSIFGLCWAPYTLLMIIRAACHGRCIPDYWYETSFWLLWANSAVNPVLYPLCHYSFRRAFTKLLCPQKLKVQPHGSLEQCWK
# Sequence of Cytochrome P450 2C19 (P33261 whole entry): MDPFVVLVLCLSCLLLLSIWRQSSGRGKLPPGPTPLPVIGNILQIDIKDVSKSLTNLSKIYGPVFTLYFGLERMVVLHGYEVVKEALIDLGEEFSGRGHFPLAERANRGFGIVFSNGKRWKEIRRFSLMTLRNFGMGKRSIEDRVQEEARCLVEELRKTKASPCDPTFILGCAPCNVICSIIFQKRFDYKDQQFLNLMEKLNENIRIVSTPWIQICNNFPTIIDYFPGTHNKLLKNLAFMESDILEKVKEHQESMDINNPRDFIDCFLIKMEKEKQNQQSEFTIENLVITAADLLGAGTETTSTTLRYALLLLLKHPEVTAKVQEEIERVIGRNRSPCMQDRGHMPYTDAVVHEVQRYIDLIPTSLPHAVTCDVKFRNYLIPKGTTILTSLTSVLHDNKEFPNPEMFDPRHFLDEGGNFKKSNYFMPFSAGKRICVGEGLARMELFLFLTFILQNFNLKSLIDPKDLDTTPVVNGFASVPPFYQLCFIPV
# Sequence of Cytochrome P450 2C9 (P11712 whole entry): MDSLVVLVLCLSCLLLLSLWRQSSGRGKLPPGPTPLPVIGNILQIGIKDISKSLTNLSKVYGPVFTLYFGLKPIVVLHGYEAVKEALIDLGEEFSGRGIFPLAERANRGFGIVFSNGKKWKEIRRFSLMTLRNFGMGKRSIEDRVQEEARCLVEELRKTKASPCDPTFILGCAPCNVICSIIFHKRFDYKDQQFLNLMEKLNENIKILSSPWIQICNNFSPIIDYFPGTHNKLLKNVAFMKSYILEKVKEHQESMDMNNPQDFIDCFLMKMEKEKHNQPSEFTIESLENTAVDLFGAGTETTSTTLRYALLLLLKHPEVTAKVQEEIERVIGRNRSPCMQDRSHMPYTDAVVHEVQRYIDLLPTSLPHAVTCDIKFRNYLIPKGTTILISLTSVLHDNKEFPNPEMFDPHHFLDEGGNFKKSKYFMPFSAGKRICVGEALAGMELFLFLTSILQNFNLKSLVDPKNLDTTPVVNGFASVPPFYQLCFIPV
structure (smiles),measurement,setting,value
COCCCS(=O)(=O)c1ccc(-c2ccc(CCN3CCC[C@H]3C)cc2)cc1,Ki,Histamine H3 receptor [1],0.0007 µM
same,inhibition at 3 µM,hERG (KCNH2),14%
same,IC50,[2],11 µM
same,minimal effective dose,Rattus norvegicus [3],0.3 mg/kg
same,Tmax,[4],0.5 h
same,Cmax,[5],104 ng/mL
same,half-life,[6],1.9 h
same,Vdss,Rattus norvegicus [7],7.5 L/kg
same,bioavailability,[8],27.3%
same,Kp,[9],3.3
same,fraction unbound,[10],0.26
same,fraction unbound,[11],0.26
same,concentration at 1 h,[12],17 ng/g
same,inhibition in vivo at 0.6 mg/kg,Rattus norvegicus [13],< 20%
same,Tmax,[14],1 h
same,Tmax,[15],2.3 h
same,Tmax,[16],0.8 h
same,Cmax,[17],80 ng/mL
same,Cmax,[18],550 ng/mL
same,Cmax,[19],600 ng/mL
same,half-life,[20],1.5 h
same,half-life,[21],1.9 h
same,half-life,[22],6.9 h
same,half-life,[23],5 h
same,bioavailability,[24],67.5%
same,bioavailability,[25],100%
same,CL/F,[26],72.7 mL/min/kg
same,CL/F,[27],74.3 mL/min/kg
same,CL/F,[28],6.17 mL/min/kg
same,CL/F,[29],13.7 mL/min/kg
same,QH,Mus musculus [30],78%
same,QH,Rattus norvegicus [31],106%
same,QH,Rhesus monkey [32],14%
same,QH,Canis familiaris [33],43%
same,Vdss,Mus musculus [34],2.54 L/kg
same,Vdss,Rattus norvegicus [35],7.54 L/kg
same,Vdss,Rhesus monkey [36],2.16 L/kg
same,Vdss,Canis familiaris [37],2.89 L/kg
same,Ki,Histamine H3 receptor [38],0.0042 µM
same,IC50,Histamine H3 receptor [39],0.0007 µM
same,IC50,Cytochrome P450 3A4,> 40 µM
same,IC50,Cytochrome P450 1A2,> 40 µM
same,IC50,Cytochrome P450 2C9,> 40 µM
same,IC50,Cytochrome P450 2C19,> 40 µM
same,IC50,Cytochrome P450 2D6,> 40 µM
same,Activity,Salmonella typhimurium,Non-toxic
same,Cmax,[40],100 ng/mL
same,bioavailability,[41],35.4%
same,Activity,Canis lupus familiaris [42],Toxic
same,Activity,Canis lupus familiaris [43],Non-toxic
